# From article PMC3016154 (Journal of biomolecular screening, 2010)
# Key:
# EAAT2 protein expression = settings: mice, intraperitoneal injection; cited from earlier work
# EAAT2 = settings: cited from earlier work
# [1] = test system: EAAT2 protein expression (human EAAT2 transcripts with the 1091-nucleotides 5′ UTR); experiment: Cell-based ELISA for EAAT2 protein expression in PA-EAAT2 cells; settings: retinoic acid 1.5 μg/mL, 384-well format, vs DMSO
# How it was run: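 PA-EAAT2 cells at 8000/well, grown 36 h in 2% FBS DMEM with geneticin, then switched to serum-free DMEM/geneticin and exposed 72 h (0.20% DMSO final). Fixed 2 h in 4% formaldehyde; peroxide quench, milk block; rabbit anti-EAAT2 1:2000 overnight at 4°C, HRP anti-rabbit 1:6000 for 2 h; chemiluminescence read at 40 min. % activation vs DMSO wells; EC50 from 12-point 3-fold series, […], quadruplicate.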
smiles,measurement,setting,value
"CO/N=C(\C(=O)N[C@@H]1C(=O)N2C(C(=O)O)=C(CSc3nc(=O)c(=O)[nH]n3C)CS[C@H]12)c1csc(N)n1 [ceftriaxone, Ceftriaxone]",induction of EAAT2 protein expression or glutamate uptake activity,EAAT2 protein expression,only slightly induces
C[C@]12C[C@H](O)[C@H]3[C@@H](CCC4=CC(=O)CC[C@@]43C)[C@@H]1CC[C@@H]2C(=O)CO [corticosterone],translational activator of EAAT2,EAAT2,translational activator of EAAT2
CC1=C(/C=C/C(C)=C/C=C/C(C)=C/C(=O)O)C(C)(C)CCC1 [retinoic acid],PA-EAAT2 cell signal increase,[1],2- to 3.5 fold
